# Screening data deposited in PubChem by several laboratories.
# p97 inhibitor: inhibitors of human p97 ATPase, primary screen, biochemical. inhibition, % at 8 µM. hit rate 0.42% among 220,000. AID 1481, 2009. recombinant p97 ATPase, Kinase-Glo ATP luminescence, 3 h. Transitional endoplasmic reticulum ATPase (Homo sapiens), P55072; in the data active = inhibition above about 15%;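 note: 0% = DMSO vehicle and 100% = wells lacking enzyme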
# M18AAP inhibitor: PfM18AAP inhibitors, malaria aminopeptidase, primary screen, biochemical, QFRET, recombinant enzyme. inhibition, % at 7.35 µM. hit rate 1.2% among 290,000. M18 aspartyl aminopeptidase (Plasmodium falciparum 3D7). H-Glu-NHMec fluorogenic cleavage. AID 1822, 2009;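 active = inhibition above the campaign mean inhibition over all tested compounds plus 3 SD, cut at about 28% in these data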;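 note: 0% = plate median of test compound wells and 100% = 2 mM ZnCl2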
# zVAD death inh: inhibitors of zVAD-triggered necroptosis, primary screen, L929 cells; hit rate 0.38% among 220,000; viability rescue, % at 10 µM; AID 1377, 2008; L929 zVAD necroptosis rescue, ATP luminescence, 24 h; with zVAD 60 µM;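 active = activation, scaled between plate controls, above about 75%, limit read from the data; inactive = activation under that limit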;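 note: 0% = zVAD with DMSO and 100% = DMSO alone without zVAD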
# RBBP9 inhibitor: human RBBP9 inhibitors, primary screen, biochemical, fluorescence polarization, FP-Rh probe, HTS; recombinant RBBP9; hit rate 0.2% among 220,000; Serine hydrolase RBBP9 (Homo sapiens), O75884; AID 1515, 2009; inhibition, % at 7.94 µM;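 active = inhibition above the campaign mean of all tested compounds plus 3 SD, cut at about 14% in these data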;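 note: plate controls were DMSO wells with RBBP9 for no effect and wells lacking RBBP9 protein for full effect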
#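 System: RBBP9 protein | Quantity: 2.5 µM RBBP9 dispensing solution, before mixing | Reagent: FP-Rh probe, 375 nM dispensing solution | Timing: Enzyme-compound preincubation 30 min, then probe labeling 45 min, 25 °C | Measured by: Fluorescence polarization | Read-out: % inhibition | Replication: One well per compound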
# Wee1 stabilizer: Wee1 degradation inhibitors, primary screen, cell-based, HeLa, Wee1K328M-luciferase, luminescence; Wee1-like protein kinase (Homo sapiens), P30291; HeLa Luc-Wee1K328M stability; 100% = proteasome inhibitor MG132 effect; reporter increase, % at 5 µM; hit rate 1.2% among 220,000; AID 1321, 2008;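 active = activation above the mean of all tested compounds plus 3 SD, set per screening run, cut at about 8.8% in these data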;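 note: cells exposed to compound for 20 h before luminescence read; 0% = DMSO alone and 100% = MG132 at 30 µM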
# Target sequence (P30291 whole entry K328M): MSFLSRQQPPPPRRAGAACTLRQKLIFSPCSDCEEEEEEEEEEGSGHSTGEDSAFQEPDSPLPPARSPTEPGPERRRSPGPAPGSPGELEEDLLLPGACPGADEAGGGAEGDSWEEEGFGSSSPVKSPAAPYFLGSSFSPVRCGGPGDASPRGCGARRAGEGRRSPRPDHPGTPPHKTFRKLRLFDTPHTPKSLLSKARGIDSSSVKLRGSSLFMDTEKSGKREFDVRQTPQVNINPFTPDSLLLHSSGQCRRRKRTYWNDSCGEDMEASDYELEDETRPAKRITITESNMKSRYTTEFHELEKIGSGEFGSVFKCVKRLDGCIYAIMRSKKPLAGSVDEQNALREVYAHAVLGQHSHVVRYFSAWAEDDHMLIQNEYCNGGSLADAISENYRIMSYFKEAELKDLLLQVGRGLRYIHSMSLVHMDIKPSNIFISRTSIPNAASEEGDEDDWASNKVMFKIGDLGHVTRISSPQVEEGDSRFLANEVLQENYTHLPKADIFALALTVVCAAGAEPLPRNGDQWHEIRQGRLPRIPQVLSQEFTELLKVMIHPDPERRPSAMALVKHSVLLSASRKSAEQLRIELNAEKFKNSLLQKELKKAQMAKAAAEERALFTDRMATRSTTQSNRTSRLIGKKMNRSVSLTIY
# TNF necrop inh: inhibitors of TNF-alpha triggered necroptosis, primary screen, cell-based, Jurkat FADD-/-, single concentration; activation (protection from cell death), % at 10 µM; hit rate 0.068% among 220,000; Jurkat FADD-/- TNF necroptosis rescue, ATP luminescence, 24 h; 0 = TNF only, 100 = no-TNF cells; AID 463075, 2010;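 active = activation, meaning protection from cell death, of at least 50% relative to plate controls; inactive = activation below 50%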;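 note: necroptosis triggered by 40 ng/mL TNF-alpha added together with compound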
# The depositor's hits bear a star; / = not tested or not shown. Rows were chosen to be rich in hits. Some 2.7% of all compounds tested hit in one or more screens of this group.
SMILES,p97 inhibitor,M18AAP inhibitor,zVAD death inh,RBBP9 inhibitor,Wee1 stabilizer,TNF necrop inh
O=C(O)C1C2C=CC(C2)C1C(=O)Nc1ccc2c(c1)OCCO2 (centres undefined),3,-1,0,-3,0,31
CCC(Cc1ccccc1)NC(=O)CCc1ccccc1 (centres undefined),/,-14,/,/,/,/
Fc1ccccc1CNc1ccc(Cl)cc1,2,2,97*,-5,5,81*
O=C(NCc1n[nH]c(=S)n1-c1cccc(Cl)c1)c1cccs1,0,24,0,-11,-2,0
Cc1ccc(/C=C/C(=O)NN2CCN(C)CC2)cc1,/,0,/,/,/,/
O=C(O)c1ccccc1S,8,4,6,-6,12*,2
O=[N+]([O-])c1ccc(N/N=C\c2cccn2-c2ccccc2)nc1,2,47*,2,-1,-2,7
c1ccc(C[n+]2csc3ccccc32)cc1,-5,30*,0,-16,-1,-11
CCOc1ccc(-c2c(C)n([O-])c3c([n+]2=O)CCCCC3)cc1,0,-2,0,-6,8.9*,0
Cc1ccc(COc2ccc(C)nc2[N+](=O)[O-])cc1,-4,-3,0,2,8.8*,0
Clc1ccc2ccc3cccnc3c2n1,/,1,/,/,/,/
CC1=NN(c2ccccc2)C(=O)/C1=C/c1ccc(Cl)cc1,/,17,/,/,/,/
CCOc1cc(C2C3=C(CC(C)(C)CC3=O)N(CCCOC)C3=C2C(=O)CC(C)(C)C3)ccc1O,/,31*,/,/,/,/
COc1ccc(-n2c(C)nc3sc4c(c3c2=O)CCC4)cc1,3,5,23,1,2,93*
COc1cccc(N(CC(=O)N2CCCCCC2)S(C)(=O)=O)c1,/,0,/,/,/,/
CCOC(=O)c1c(C)n(C)c2cc([N+](=O)[O-])c(O)c([N+](=O)[O-])c12,-6,10,1,-4,0,1
O=c1cnnc(N/N=C/c2cccs2)[nH]1,8,30*,0,2,7,1
CCC(C)NC(=O)CC(NS(=O)(=O)c1ccc(NC(C)=O)cc1)C(C)C (centres undefined),1,-18,0,-7,9.8*,0
O=C(CCOc1ccccc1)Nc1ccnn1C1CCN(C(=O)CCC(F)(F)F)CC1,/,-11,/,/,/,/
CC1CCc2c(sc3ncn(Cc4ccc(C(=O)O)cc4)c(=O)c23)C1 (centres undefined),15*,-1,1,-2,1,2
C=CCN(CC=C)C(=O)C(=O)c1ccn(-c2c(C)csc2C(=O)OC)c1,0,0,-1,-6,-4,-1
Cc1ccc(NC(=O)c2ccc3nc(N4CCOCC4)sc3c2)c(Cl)c1,/,29*,/,/,/,/
O=C(C[n+]1ccc(C(=O)NCc2ccccc2)cc1)c1ccc(Cl)cc1,/,0,/,/,/,/
C=CCn1c(SCC(=O)N2CCN(c3ccccc3)CC2)nc2c([nH]c3ccccc32)c1=O,/,-6,/,/,/,/
CCN(CC)C(=O)c1ccc(S(=O)(=O)c2ccccc2)cc1,/,2,/,/,/,/
SMILES,p97 inhibitor,M18AAP inhibitor,zVAD death inh,RBBP9 inhibitor,Wee1 stabilizer,TNF necrop inh
O=C(NCc1ccccn1)C(=O)C1C(=O)Nc2ccccc21 (centres undefined),9,5,1,5,9.5*,0
CSC1=NSC2=NC(=O)/C(=C\c3coc4ccccc4c3=O)C(=N)N12,9,5,0,-14,4,1
Fc1cccc(Cl)c1Cn1nnc2c(NCc3ccncc3)ncnc21,-3,4,1,3,4,-1
COc1ccc(-n2cccc2/C=C2/NC(=O)N(c3cccc(Cl)c3)C2=O)cc1,-1,-3,0,-6,8.9*,1
N=C1C(c2ccccc2)=C(O)CN1c1cccc(S(=O)(=O)N2CCOCC2)c1,3,-5,1,-8,2,0
O=C(C#Cc1ccccc1)c1cccc([N+](=O)[O-])c1,15*,14,17,-6,-3,-10
O=C(Nc1ccc(OCC(=O)N2CCOCC2)cc1)Nc1cccc(Cl)c1,2,-1,71,-1,-5,2
FC(F)(F)c1ccccc1/C=N/n1c(COc2ccccc2)n[nH]c1=S,/,28*,/,/,/,/
c1ccc(-c2nnsc2-c2ccccc2)cc1,/,4,/,/,/,/
C=CCN1C(=O)C2C(C(=O)NC3CCCC3)C3C=CC2(O3)C1C(=O)NC1CCCC1 (centres undefined),/,8,/,/,/,/
CCOc1ccc(C(=S)N2CCCC2)c(OCC)c1,/,30*,/,/,/,/
O=C1Cc2ccccc2C(=O)N1Cc1cccc(Cl)c1,/,8,/,/,/,/
O=[N+]([O-])c1ccc(Nc2cccc(F)c2)nc1,-1,-5,3,-4,0,70*
Cc1cc[n+](-c2[nH]c(=O)sc2/C=N/NC([S-])=Nc2ccccc2)cc1C,-4,32*,1,0,-1,2
CN1C(=O)NC(c2cccc([N+](=O)[O-])c2)C2=C1CC(C)(C)CC2=O (centres undefined),/,-6,/,/,/,/
COc1ccc(C)cc1NC(=O)c1cc2c(CO)cnc(C)c2oc1=N,4,-2,/,-7,9.2*,-6
CC(=O)Nc1ccc(NCN2C(=O)[C@@H]3[C@H]4CC[C@H](C4)[C@@H]3C2=O)cc1,5,6,1,-4,1,1
CC1CCCC(NC(=O)CCC(=O)NCc2ccccc2)C1C (centres undefined),/,-4,/,/,/,/
Cc1cccc(C(=O)NC(=S)NNC(=O)COc2c(C)cccc2C)c1,5,30*,0,-2,-2,1
CCOc1cc(/C=C2\SC(=S)N(C(C(=O)O)c3ccccc3)C2=O)ccc1O (centres undefined),-12,14,1,-67,3,0
C=CCNc1nc(NCCO)nc(N2CCCC2)n1,2,-10,1,2,1,1
CCn1c2ccccc2c2nnc(NN)nc21,1,31*,3,-8,-2,1
CC(C)NC(=S)N/N=C/c1c[nH]c2ccccc12,4,13,5,-4,15*,7
CC(C)(C)OC(=O)N1CCC[C@H]1C(=O)NCc1ccc(Cl)cc1Cl,1,6,1,-3,10*,-1
